Measured values reported in article PMC12750163 (Acta Pharmaceutica Sinica. B, 2025).

Columns and labels:
LLC tumor-bearing mice = test: In vivo biodistribution; design: species or system mouse; details: i.v., over time
Procedure, shortened: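 Cy5.5-loaded liposomes stand in for drug and anti-PD1. Free Cy5.5 or Cy5.5-nanoparticles (3 mg/kg Cy5.5 equivalent) are injected via the tail vein into LLC tumour-bearing nude mice. Mice are imaged under anaesthesia at 2, 4, 6, 8, 12 and 24 h (λex/λem 680/704 nm). Mean tumour ROI fluorescence is quantified. Organs and tumours are imaged ex vivo at 24 h.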

A549 cells = test: PD-L1 and EVs in A549 cells treated with GW4869; format: cell-based, human; details: 10 μmol/L
Procedure, shortened: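 A549 or LSD1-knockout A549 cells (lentiviral editing, antibiotic selection, PCR/sequencing check, single-cell cloning) are treated ± 10 μmol/L GW4869. Conditioned medium is spun 3000 × g, 10 min, 4 °C. EVs are precipitated with an equal volume of isolation reagent at 4 °C, pelleted 10,000 × g, 60 min, 4 °C, and PBS-washed. Characterisation by TEM/NTA. PD-L1, ALIX, TSG101 and CD9 are detected by western blot from equal cell numbers.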

accumulation at the tumor site compared with Cy5.5-FPNs (LLC tumor-bearing mice) | Compound | levels of EVs and EVs-PD-L1 (A549 cells; A549 cells) | membrane PD-L1 and total PD-L1 (A549 cells; A549 cells) | membrane PD-L1 (A549 cells; LSD1-knockout A549 cells)
much lower | Cy5.5 |  |  | 
 | O=C(/C=C/c1ccc(/C=C/C(=O)Nc2ccc(C3=NCCN3)cc2)cc1)Nc1ccc(C2=NCCN2)cc1 [GW4869] | reduced | significant accumulation | induced the accumulation
